Read-outs that look alike come from different tables or passages of the source. Each block holds one compound with its values, some of them ahead of it.
What was measured:
mPanx1-GFP [1] = target: T1, mPanx1-GFP (Mus musculus, UniProt Q9JIP4); test: Whole cell patch clamp of depolarization-induced; type: cell-based
In short: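 Neuro2A cells in DMEM with 10% FCS, lipofectamine-transfected with mPanx1-GFP, recorded 24–36 h after replating. Whole-cell clamp at room temperature, held at −60 mV. Pipette CsCl/EGTA with 1 mM ATP. Currents evoked by 10-s ramps from −60 to +100 mV at 20-s intervals; kinetics from +100 mV current over 8.5 min. Test compound superfused at 1 nM–1 mM, washed out after a stable plateau. Dose-response curves; timing by ANOVA with Dunnett's test.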

untagged mPanx1 = untagged mPanx1 (Mus musculus, UniProt Q9JIP4); type: cell-based
In short: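 Neuro2A cells transfected with untagged mPanx1 construct. Whole-cell recording at room temperature on cells held at −60 mV, with pH 7.4 external and CsCl/EGTA/ATP pipette solutions. Channels activated by 10-s voltage ramps from −60 to +100 mV. Test compound superfused during ramps, then washed out to test reversibility.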

mPanx1-GFP [2] = target: T1, mPanx1-GFP; test: Inside-out single channel patch clamp on Rin-m cells transfected with Panx1-GFP; type: cell-based; conditions: for Effect on open time of Panx1-GFP channel: inside-out patch
In short: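 Rin-m cells grown in RPMI with 5% fetal calf serum, under passage 20. Transfected overnight with 2 μg mPanx1-GFP via lipofectamine, then replated 24–36 h. Inside-out single-channel recordings at room temperature on brightly fluorescent cells. Bath pH 7.4 NaCl/Hepes; pipette CsCl/EGTA with 1 mM ATP. Test compound perfused 20 s, then washed out. Mean channel open time compared before, during and after.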

[3] = test system: C×46 hemichannels and Panx1 channels; conditions: oocytes; ref Bruzzone et al, 2006; cited from earlier work
adenosine receptors = conditions: ref Weiss et al., 2003; cited from earlier work
human erythrocytes = conditions: ref Skas et al, 2009; cited from earlier work
murine erythrocytes = conditions: ref Skals et al, 2009; cited from earlier work
astrocytes = conditions: nanomolar concentrations, ref Suadicani et al, 2006; cited from earlier work
Panx1 = conditions: nanomolar concentrations, astrocytes; ref Iglesias et al, 2008, 2009; cited from earlier work
[4] = 100 nM, listed as mefloquine from Bioblocks
[5] = 100 nM, listed as mefloquine from Sigma

T1 sequence (Q9JIP4 whole entry, the tested form may be a part): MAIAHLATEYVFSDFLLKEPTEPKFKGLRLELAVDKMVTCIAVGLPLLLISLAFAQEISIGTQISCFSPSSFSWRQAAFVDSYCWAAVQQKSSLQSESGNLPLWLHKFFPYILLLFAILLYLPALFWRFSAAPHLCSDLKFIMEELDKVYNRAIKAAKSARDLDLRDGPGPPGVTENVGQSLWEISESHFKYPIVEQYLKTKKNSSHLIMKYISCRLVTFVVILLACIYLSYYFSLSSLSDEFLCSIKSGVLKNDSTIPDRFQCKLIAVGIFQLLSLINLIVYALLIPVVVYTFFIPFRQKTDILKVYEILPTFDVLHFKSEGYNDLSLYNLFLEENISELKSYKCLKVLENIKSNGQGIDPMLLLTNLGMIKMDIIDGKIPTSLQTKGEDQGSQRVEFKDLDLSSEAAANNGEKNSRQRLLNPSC
untagged mPanx1, sequence (Q9JIP4 whole entry, the tested form may be a part): as above

Time required for 50% blockade of Panx1 currents (mPanx1-GFP [1]): 1.5 min | Effect on Panx1-GFP currents evoked by depolarizing voltage ramps (mPanx1-GFP [1]; 10 nM): similarly reduced | Effect on Panx1-GFP currents evoked by depolarizing voltage ramps (mPanx1-GFP [1]; 100 nM): substantially reduced | Time at which current amplitudes were significantly reduced compared to control (mPanx1-GFP [1]; 100 nM, currents at +100mV): 1.5 min | Effect on Panx1-GFP currents evoked by depolarizing voltage ramps (mPanx1-GFP [1]; [4]): similarly reduced | Effect on Panx1-GFP currents evoked by depolarizing voltage ramps (mPanx1-GFP [1]; [5]): not affected | Effect on Panx1-GFP currents evoked by depolarizing voltage ramps (mPanx1-GFP [1]; 1μM): not affected | Effect on Panx1-GFP currents evoked by depolarizing voltage ramps (mPanx1-GFP [1]; 100μM): only minimally blocked | Time required for 50% blockade of Panx1 currents (mPanx1-GFP [1]; applied at 100nM): 0.5 min | Times less potent than erythro-mefloquine racemate from the two other sources (mPanx1-GFP [1]; compared with Bioblocks and NCI-NIH racemate): 10,000 times | Effect on untagged Panx1 currents (untagged mPanx1; 10 nM): similarly reduced | Effect on untagged Panx1 currents (untagged mPanx1; [4]): similarly reduced | Effect on untagged Panx1 currents (untagged mPanx1; [5]): not affected | Effect on untagged Panx1 currents (untagged mPanx1; 1μM): not affected | Effect on open time of Panx1-GFP channel (mPanx1-GFP [2]; 100nM perfused for 20 seconds): decreased | Effect on open time of Panx1-GFP channel (mPanx1-GFP [2]; 1 μM): did not appreciably affect | Mean open time of Panx1 channel after washout (mPanx1-GFP [2]; after washout of 100nM): restored
SMILES: OC(c1cc(C(F)(F)F)nc2c(C(F)(F)F)cccc12)C1CCCCN1 (racemic) [(±)-erythro-(R*/S*)-mefloquine]

Effect on Panx1-GFP currents evoked by depolarizing voltage ramps (mPanx1-GFP [1]; 1μM): prevented | Time required for 50% blockade of Panx1 currents (mPanx1-GFP [1]; applied at 10μM): 1.5 min
SMILES: O[C@H](c1cc(C(F)(F)F)nc2c(C(F)(F)F)cccc12)[C@H]1CCCCN1 [(−)-threo-(11R/2′R)-mefloquine]

SMILES: O=C(O)c1ccccc1Nc1cccc(C(F)(F)F)c1 [flufenamic acid]
Difference in potency for blockade between C×46 hemichannels and Panx1 channels [3]: 5–10 fold

SMILES: CC1(C)[C@@H](OC(=O)CCC(=O)O)CC[C@]2(C)[C@H]3C(=O)C=C4[C@@H]5C[C@@](C)(C(=O)O)CC[C@]5(C)CC[C@@]4(C)[C@]3(C)CC[C@@H]12 [carbenoxolone]
Difference in potency for blockade between C×46 hemichannels and Panx1 channels [3]: 5–10 fold

SMILES: OC(c1cc(C(F)(F)F)nc2c(C(F)(F)F)cccc12)C1CCCCN1 (single isomer, unassigned; (-)) [(−)-erythro- enantiomer, (−)-erythro-(11S/2′R)-MFQ]
Binding to adenosine receptors (adenosine receptors): bind

SMILES: OC(c1cc(C(F)(F)F)nc2c(C(F)(F)F)cccc12)C1CCCCN1 (centres unmarked) [mefloquine]
Concentration required for prevention of HIyA-induced hemolysis (human erythrocytes): above 10 μM | Concentration required for prevention of HIyA-induced hemolysis (murine erythrocytes): above 10 μM | Effect on dye uptake evoked by P2X7 receptor stimulation (astrocytes): block | Effect on depolarization- and BzATP-evoked Panx1 currents (Panx1): inhibit
